This is an account of results in ChEMBL document CHEMBL1124333, “Prostaglandin photoaffinity probes: synthesis and biological activity of azide-substituted 16-phenoxy- and 17-phenyl-PGF2 alpha prostaglandins” (J Med Chem, 1989).

Test [1] in a line: Relative ratio in comparison with PGF2-alpha in ovine luteal cells. The class given is cell-based.
Test [2] has as its target T1, Prostaglandin F2-alpha receptor (Bos taurus, UniProt P37289). Briefly: Binding potency towards Prostaglandin F2 alpha receptor (competitive binding) with natural [3H]-PGF 2 alpha in bovine corpora lutea plasma membranes (BCLM). A digest of the protocol:
(§1)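 Bovine corpora lutea were homogenized in ice-cold 10 mM Tris-HCl pH 7.0 with 250 mM sucrose, 1 mM CaCl2, BSA, indomethacin, DTT and protease inhibitors. Membranes were pelleted at 17339g and resuspended at about 1-2 mg protein/mL. They were diluted 1:1 with serum-free culture medium and incubated 90 min, to equilibrium, with [3H]PGF2α and competitor.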

A short description of test [3]: Relative ratio in comparison with PGF2-alpha in bovine corpus lutea membranes. Type of test: cell membranes.
The target of test [4] is T1, Prostaglandin F2-alpha receptor. Briefly: Binding potency towards PGF-2 alpha receptor (competitive binding) with natural [3H]-PGF 2 alpha in bovine corpora lutea plasma membranes (BCLM). In short, it runs like this:
as §1

Test [5] is described as follows: Relative ratio in comparison with PGF2-alpha.

T1 sequence (P37289 whole entry): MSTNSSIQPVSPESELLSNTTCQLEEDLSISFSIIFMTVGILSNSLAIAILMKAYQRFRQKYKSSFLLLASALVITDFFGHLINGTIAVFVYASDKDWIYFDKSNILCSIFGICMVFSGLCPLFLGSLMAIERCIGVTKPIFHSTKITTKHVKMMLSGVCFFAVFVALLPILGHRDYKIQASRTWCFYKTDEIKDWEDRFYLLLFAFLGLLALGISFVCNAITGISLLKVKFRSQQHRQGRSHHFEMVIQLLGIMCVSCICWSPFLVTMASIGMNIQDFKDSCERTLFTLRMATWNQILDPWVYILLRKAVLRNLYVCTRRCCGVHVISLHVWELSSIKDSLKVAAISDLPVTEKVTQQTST

`[N-]=[N+]=Nc1cc(O)cc(OC[C@H](O)/C=C/[C@@H]2[C@@H](C/C=C\CCCC(=O)O)[C@@H](O)C[C@H]2O)c1`: in test [1], the Ratio was 250.
The compound `[N-]=[N+]=Nc1ccc(OC[C@H](O)/C=C/[C@@H]2[C@@H](C/C=C\CCCC(=O)O)[C@@H](O)C[C@H]2O)c(O)c1` displayed an IC50 in test [2] of 120 µM. Also, the Ratio in test [3] was 860.
For the compound `[N-]=[N+]=Nc1ccc(CC[C@H](O)/C=C/[C@@H]2[C@@H](C/C=C\CCCC(=O)O)[C@@H](O)C[C@H]2O)cc1I`, in test [2], the IC50 amounted to 7 µM. Further, the Ratio in test [1] is 8.1; in test [3], 50.
In test [2], `[N-]=[N+]=Nc1ccc(CC[C@H](O)/C=C/[C@@H]2[C@@H](C/C=C\CCCC(=O)O)[C@@H](O)C[C@H]2O)c(O)c1` came in with an IC50 of 220 µM. The Ratio in test [1] was 140; in test [3] it was 1600.
In turn, `COC(=O)CCC/C=C\C[C@@H]1C(/C=C/[C@H](O)CCc2ccccc2)[C@H](O)C[C@@H]1O` (stereo not given in full) had an IC50 in test [4] of 50 µM. Further, the Ratio in test [3] was determined as 360.
On the same counts, the results for `COC(=O)CCC/C=C\C[C@@H]1C(/C=C/[C@@H](O)CCc2ccccc2)[C@H](O)C[C@@H]1O` (stereo not given in full) are 2 µM and 14.
As for `[N-]=[N+]=Nc1ccc(CC[C@@H](O)/C=C/[C@@H]2[C@@H](C/C=C\CCCC(=O)O)[C@@H](O)C[C@H]2O)cc1I`, the IC50 in test [2] was 68 µM. Moreover, the Ratio in test [5] worked out at 490.

One may read the IC50 as the concentration needed to halve the response being measured.
